Test results reported in ChEMBL document CHEMBL2086284, “(Z)-1-aryl-3-arylamino-2-propen-1-ones, highly active stimulators of tubulin polymerization: synthesis, structure-activity relationship (SAR), tubulin polymerization, and cell growth inhibition studies” (J Med Chem, 2012).
pIC50: −log10 of the molar value. The source made the active and inactive calls. The rule behind the calls is not given here.

Columns and labels:
[1] = system: DU-145; assay: Cytotoxicity against androgen receptor-deficient human DU145 cells after 96 hrs by trypan blue exclusion assay; assay type: functional, cell-based; settings: DU-145, 96 h
In short: (§1)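 Cells grown in DMEM or RPMI with 10% FBS and penicillin-streptomycin. Seeded at 1.0 × 10^5 cells/mL/well in 6-well dishes; compounds were added 24 h later at various concentrations. Viable cells were counted by trypan blue exclusion from duplicate wells after 96 h of treatment, giving a dose-response endpoint.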

[2] = system: K562; assay: Cytotoxicity against human K562 cells after 96 hrs by trypan blue exclusion assay; assay type: functional, cell-based; settings: K562, 96 h; in short: as §1
[3] = system: BT-20; assay: Cytotoxicity against estrogen receptor-deficient human BT20 cells after 96 hrs by trypan blue exclusion assay; assay type: functional, cell-based; settings: BT-20, 96 h; in short: as §1
[4] = system: MCF7; assay: Cytotoxicity against human MCF7 cells expressing estrogen receptor after 96 hrs by trypan blue exclusion assay; assay type: functional, cell-based; settings: MCF7, 96 h; in short: as §1
[5] = system: SK-BR-3; assay: Cytotoxicity against estrogen receptor-deficient human SKBR3 cells after 96 hrs by trypan blue exclusion assay; assay type: functional, cell-based; settings: SK-BR-3, 96 h; in short: as §1
[6] = system: BT-474; assay: Cytotoxicity against human BT474 cells expressing estrogen receptor after 96 hrs by trypan blue exclusion assay; assay type: functional, cell-based; settings: BT-474, 96 h; in short: as §1
[7] = system: HeLa; assay: Induction of mitotic arrest in human HeLa cells assessed as increase of phosphorylated histone H3 at Ser10 level at 1 uM after 24 hrs by Western blotting relative to control; assay type: functional
In short: (§2)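 HeLa treated with 1 μM and harvested at set times. Pellets were frozen, then lysed in HEPES/Triton X-100/NaCl buffer, pH 7.5, with phosphatase and protease inhibitors. Blots were probed sequentially for phospho-histone H3 (Ser10), histone H3, cyclin B1, PLK-1 and BubR1, with GAPDH as loading control. Antibodies: primary 1:1000, secondary 1:10,000. Fold increase is relative to control. N=3.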

[8] = system: MIA PaCa-2; assay: Cytotoxicity against human MIAPaCa2 cells after 96 hrs by trypan blue exclusion assay; assay type: functional, cell-based; settings: MIA PaCa-2, 96 h; in short: as §1
[9] = system: A549; assay: Cytotoxicity against human A549 cells after 96 hrs by trypan blue exclusion assay; assay type: functional, cell-based; settings: A549, 96 h; in short: as §1
[10] = system: HeLa; assay: Cytotoxicity against human HeLa cells after 96 hrs by trypan blue exclusion assay; assay type: functional, cell-based; in short: as §1
[11] = Cytotoxicity against human COLO320 cells after 96 hrs by trypan blue exclusion assay; assay type: functional, cell-based; settings: COLO 320, 96 h; in short: as §1
[12] = system: PANC-1; assay: Cytotoxicity against human PANC1 cells after 96 hrs by trypan blue exclusion assay; assay type: functional, cell-based; settings: PANC-1, 96 h; in short: as §1
[13] = system: SK-MEL-28; assay: Cytotoxicity against human SK-MEL-28 cells after 96 hrs by trypan blue exclusion assay; assay type: functional, cell-based; settings: SK-MEL-28, 96 h; in short: as §1
[14] = Cytotoxicity against human HTB-126 cells after 96 hrs by trypan blue exclusion assay; assay type: functional, cell-based; settings: HTB126, 96 h; in short: as §1
[15] = system: Caco-2; assay: Cytotoxicity against human Caco2 cells after 96 hrs by trypan blue exclusion assay; assay type: functional, cell-based; settings: Caco-2, 96 h; in short: as §1
[16] = system: Raji; assay: Cytotoxicity against human Raji cells after 96 hrs by trypan blue exclusion assay; assay type: functional, cell-based; in short: as §1
[17] = system: SNU-5; assay: Cytotoxicity against human SNU5 cells after 96 hrs by trypan blue exclusion assay; assay type: functional, cell-based; settings: SNU-5, 96 h; in short: as §1
[18] = system: NCI-N87; assay: Cytotoxicity against human NCI-N87 cells after 96 hrs by trypan blue exclusion assay; assay type: functional, cell-based; settings: NCI-N87, 96 h; in short: as §1
[19] = system: HCT-15; assay: Cytotoxicity against human HCT15 cells after 96 hrs by trypan blue exclusion assay; assay type: functional, cell-based; settings: HCT-15, 96 h; in short: as §1
[20] = Cytotoxicity against human MES-SA cells after 96 hrs by trypan blue exclusion assay; assay type: functional, cell-based; in short: as §1
[21] = Cytotoxicity against human MESSA/DX5 cells after 96 hrs by trypan blue exclusion assay; assay type: functional, cell-based; settings: MES-SA/Dx5, 96 h; in short: as §1
[22] = system: DU-145; assay: Cell cycle arrest in human DU145 cells assessed as accumulation at G2/M phase after 24 hrs using propidium iodide staining by FACS analysis; assay type: functional, cell-based
In short: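 DU145 plated at 1.0 × 10^6 cells per dish, treated 24 h later for 24 h across a range of concentrations. Cells were fixed in ice-cold 70% ethanol, stained with propidium iodide plus RNase A for 30 min at 37 °C, and DNA content was read by flow cytometry. Phases: G1 (2N), S (>2N<4N), G2/M (4N). N=3.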

[23] = system: DU-145; assay: Cell cycle arrest in human DU145 cells assessed as accumulation at G2/M phase at 2.5 uM by propidium iodide staining based FACS analysis; assay type: functional; settings: TDE = time-dependent effect
In short: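 DU145 plated at 1.0 × 10^6 cells/dish and dosed 24 h later at 2.5 μM. Floating and trypsinised cells were pooled at 24, 48 and 72 h, fixed in ice-cold 70% ethanol for at least 24 h, stained 30 min at 37 °C with propidium iodide and RNase A, and analysed for DNA content by flow cytometry.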

[24] = system: HeLa; assay: Induction of mitotic arrest in human HeLa cells assessed as increase of phosphorylated histone H3 at Ser10 level at 1 uM after 6 hrs by Western blotting; assay type: functional, cell-based; in short: as §2
[25] = system: HeLa; assay: Induction of mitotic arrest in human HeLa cells assessed as increase of phosphorylated cyclin B1 level at 1 uM after 6 hrs by Western blotting relative to control; assay type: functional; in short: as §2
[26] = system: HeLa; assay: Induction of mitotic arrest in human HeLa cells assessed as increase of phosphorylated Bcl2 level at 1 uM after 24 hrs by Western blotting relative to control; assay type: functional
[27] = system: HeLa; assay: Induction of mitotic arrest in human HeLa cells assessed as increase of phosphorylated PLK1 level at 1 uM after 6 hrs by Western blotting relative to control; assay type: functional; in short: as §2
[28] = system: HeLa; assay: Induction of mitotic arrest in human HeLa cells assessed as increase of phosphorylated BUBR1 level at 1 uM after 6 hrs by Western blotting relative to control; assay type: functional; in short: as §2
[29] = system: HeLa; assay: Induction of apoptosis in human HeLa cells assessed as cleavage of PARP at 1 uM after 24 hrs by Western blot analysis; assay type: functional, cell-based
In short: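 HeLa exposed to 1.0 μM for a time course. Lysates were resolved on 10% SDS-PAGE, blotted to nitrocellulose and probed with anti-PARP (primary 1:1000, secondary 1:10,000), with ECL detection. Cleaved PARP was taken as the apoptosis/caspase-3 marker. N=3.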

[30] = system: HeLa; assay: Inhibition of cytoplasmic microtubule polymerization in human HeLa cells at 0.5 uM after 18 hrs by FITC-conjugated DAPI staining based fluorescence microscopy; assay type: cell-based
In short: (§3)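 HeLa grown on glass coverslips and exposed for 18 h to test agent (0.25 or 0.5 μM), paclitaxel or vincristine (0.005 μM), or DMSO. Cells were fixed in 4% paraformaldehyde, blocked, permeabilised, and stained with FITC anti-α-tubulin (1:400) and then DAPI (0.5 ug/mL). Mitotic spindles or interphase cytoplasmic microtubules were scored by fluorescence microscopy at 100x.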

[31] = system: HeLa; assay: Induction of mitotic arrest in human HeLa cells assessed as unbound chromosome outside metaphase plate at 0.25 uM after 18 hrs by FITC-conjugated DAPI staining based fluorescence microscopy; assay type: functional, cell-based; in short: as §3
[32] = system: HeLa; assay: Induction of mitotic arrest in human HeLa cells assessed as dispersed chromosome spread with three or more tubulin bundles at 0.5 uM after 18 hrs by FITC-conjugated DAPI staining based fluorescence microscopy; assay type: functional, cell-based; in short: as §3
[33] = system: HeLa; assay: Inhibition of cytoplasmic microtubule polymerization in human HeLa cells at 0.005 uM after 18 hrs by FITC-conjugated DAPI staining based fluorescence microscopy; assay type: cell-based; in short: as §3
[34] = Drug resistant, ratio of IC50 for human MESSA/DX5 cells to IC50 for human MESSA cells; assay type: functional, MES-SA
In short: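 MES-SA uterine sarcoma cells and the P-glycoprotein-expressing multidrug-resistant MES-SA/DX5 sub-line were grown in DMEM or RPMI with 10% FBS. Cells were plated in 6-well dishes at 1.0 × 10^5 cells/mL/well, dosed at various concentrations 24 h later, and exposed for 96 h. Viable cells were counted by trypan blue exclusion from duplicate wells. The resistant/parental IC50 ratio was taken.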

[35] = system: HeLa; assay: Induction of mitotic arrest in human HeLa cells assessed as unbound chromosome outside metaphase plate at 0.005 uM after 18 hrs by FITC-conjugated DAPI staining based fluorescence microscopy; assay type: functional, cell-based; in short: as §3

## COc1cc(OC)c(N/C=C\C(=O)c2c(OC)cc(OC)cc2OC)c(OC)c1
[1]
  pIC50: 4.12
[2]
  pIC50: 4.30

## COc1ccc(N/C=C\C(=O)c2c(OC)cc(OC)cc2OC)c(OC)c1
[1]
  pIC50: 4.12
[2]
  pIC50: 4.12

## COc1cc(C(=O)/C=C\Nc2ccc3[nH]ccc3c2)c(Br)c(OC)c1OC
[1]
  pIC50: 6.82
[2]
  pIC50: 6.70

## COc1cc(OC)c(C(=O)/C=C\Nc2ccccc2O)c(OC)c1
[1]
  pIC50: 4.60
[2]
  pIC50: 4.12

## COc1ccc(N/C=C\C(=O)c2cc(OC)c(OC)c(OC)c2Cl)cc1O
[1]
  pIC50: 6.70
[2]
  pIC50: 6.60

## COc1cc(OC)c(C(=O)/C=C\Nc2cc(OC)c(OC)c(OC)c2)c(OC)c1
[1]
  pIC50: 4.46
[2]
  pIC50: 4.12

## COc1ccc(N/C=C\C(=O)c2c(OC)cc(OC)cc2OC)cc1
[1]
  pIC50: 4.12
[2]
  pIC50: 4.12

## COc1ccc(N/C=C\C(=O)c2cc(OC)c(OC)c(OC)c2Br)cc1O
[1]
  pIC50: 7.22
[2]
  pIC50: 7.00
[3]
  pIC50: 6.12
[4]
  pIC50: 6.40
[5]
  pIC50: 6.52
[6]
  pIC50: 7.00
[7]
  fold change (FC): 121
[8]
  pIC50: 6.10
[9]
  pIC50: 6.05
[10]
  pIC50: 6.70
[11]
  pIC50: 6.82
[12]
  pIC50: 6.70
[13]
  pIC50: 6.70
[14]
  pIC50: 7.00
[15]
  pIC50: 6.60
[16]
  pIC50: 6.70
[17]
  pIC50: 6.60
[18]
  pIC50: 6.52
[19]
  pIC50: 7.40
[20]
  pIC50: 6.60
[21]
  pIC50: 6.30
[22]
  Activity: Dose-dependent effect
[23]
  Activity: tde
[24]
  Activity: Active
[25]
  fold change (FC): 2.5
[26]
  fold change (FC): 88
[27]
  fold change (FC): 2.5
[28]
  fold change (FC): 2.95
[29]
  Activity: Active
[30]
  inhibition: inactive
[31]
  Activity: Active
[32]
  Activity: Active

## COc1cc(C(=O)/C=C\Nc2cc(O)ccc2Cl)cc(OC)c1OC
[1]
  pIC50: 6.12
[2]
  pIC50: 5.60

## COc1ccc(C(=O)/C=C\Nc2cc(OC)c(OC)c(OC)c2)cc1
[1]
  pIC50: 4.30
[2]
  pIC50: 4.12

## COc1ccc(N/C=C\C(=O)c2cc(OC)c(OC)c(OC)c2[N+](=O)[O-])cc1
[1]
  pIC50: 6.22
[2]
  pIC50: 6.22

## COc1ccccc1N/C=C\C(=O)c1cc(OC)c(OC)c(OC)c1
[1]
  pIC50: 5.60
[2]
  pIC50: 5.60

## COc1ccc(N/C=C\C(=O)c2cc(OC)c(OC)c(OC)c2)cc1N
[1]
  pIC50: 7.00
[2]
  pIC50: 6.60

## COc1cc(C(=O)/C=C\Nc2ccccc2O)cc(OC)c1OC
[1]
  pIC50: 6.60
[2]
  pIC50: 6.30

## COc1cc(C(=O)/C=C\Nc2ccc3cc[nH]c3c2)cc(OC)c1OC
[1]
  pIC50: 7.00
[2]
  pIC50: 6.70

## CC(=O)O[C@H]1C(=O)[C@@]2(C)[C@H]([C@H](OC(=O)c3ccccc3)[C@]3(O)C[C@H](OC(=O)[C@H](O)[C@@H](NC(=O)c4ccccc4)c4ccccc4)C(C)=C1C3(C)C)[C@]1(OC(C)=O)CO[C@@H]1C[C@@H]2O [PACLITAXEL]
[33]
  inhibition: inactive
[34]
  Ratio IC50: >100
[20]
  pIC50: 8.40
[21]
  pIC50: 6.12
[35]
  Activity: Active

## COc1cc(C(=O)/C=C\Nc2ccccc2O)c(Br)c(OC)c1OC
[1]
  pIC50: 6.60
[2]
  pIC50: 6.70

## COc1ccc(N/C=C\C(=O)c2cc(OC)c(OC)c(OC)c2Br)cc1
[1]
  pIC50: 6.70
[2]
  pIC50: 6.60
